Runt-SMMHC FRET: Runt domain-CBFb-SMMHC interaction inhibition; Q01196+Q13951; Cerulean-Runt/Venus-CBFb-SMMHC FRET ratio 530/480, 1 h; inhibition, % at 20 µM; 220,000 compounds, 0.74% hits;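 active means mean inhibition across duplicate retests at 20 µM reaching about 50%, limit read from the data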;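 further: inhibitors lower the FRET ratio by blocking Runt binding to CBFb-SMMHC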
VIM-2 inh: blocks Pseudomonas aeruginosa VIM-2 metallo-beta-lactamase | purified VIM-2, nitrocefin hydrolysis, epi-absorbance fluorescence | 290,000 compounds, 0.89% hits | inhibition, % at 5.6 µM;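 active means inhibition above the mean of all tested compounds plus 3 SD, cutoff set per screening run, cut at about 7.5% in these data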;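 further: red hydrolysis product quenches plate fluorescence so inhibitors raise well fluorescence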
Runt-CBFb FRET: inhibitors of human RUNX1 Runt domain binding to CBFb; Q01196+Q13951; Cerulean-Runt/Venus-CBFb FRET ratio 530/480, 1 h; inhibition, % at 20 µM; 220,000 compounds, 0.46% hits; AID 1496;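 active means inhibition over about 50% at 20 µM in the single-dose screen, limit read from the data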
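Measured by: fluorescence energy transfer, 422 nm excitation, 530/480 nm emission; Assay system: Cerulean-Runt domain; Medium: Tris pH 7.5 buffer with BSA; Measure: loss of energy transfer signal; Controls: 5 µM unlabeled CBFb as full-inhibition high control; Incubation: protein complex preformed 1 h, compound exposure 1 h, room temperature, dark.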
IMP-1 inhibitor: blocks Pseudomonas aeruginosa IMP-1 metallo-beta-lactamase. purified IMP-1, nitrocefin hydrolysis, epi-absorbance fluorescence. inhibition, % at 5.6 µM. 290,000 compounds, 0.45% hits. AID 1556;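 active means inhibition above the mean plus 3 SD of all compounds in the same screening run, cut at about 4.5% in these data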
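System: Purified IMP-1 | Read-out basis: Percent enzyme inhibition | Controls: IMP-1 with DMSO as 0%, enzyme-free DMSO as 100% | Replicates: One well per compound | Doses: 5.6 µM nominal single concentration | Detection: Epi-absorbance fluorescence, 480 nm excitation, 530 nm emission | Incubation: 25 °C, 15 min preincubation, 25 min reaction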
RanGTP-Impb inh: inhibitors of RanGTP-importin-beta interaction, primary screen, biochemical, FRET, CFP-Ran, YFP-importin-beta, homogeneous | cell-free CFP-Ran/YFP-importin-beta FRET ratio | inhibition, % (no concentration beside the values) | 300,000 compounds, 1.1% hits;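 active means more than half of the replicate wells show a fall in the fluorescence ratio signal beyond about 16%, limit read from the data, passing the limit was not always enough; inconclusive means exactly half of the replicate wells pass the set limit; inactive means fewer than half of replicates pass the limit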
Numbers stand for hits; n = inactive; u = inconclusive; x = no result given. An excerpt weighted towards active compounds, which were near 2.6% of everything screened.

SMILES	Runt-SMMHC FRET	VIM-2 inh	Runt-CBFb FRET	IMP-1 inhibitor	RanGTP-Impb inh
O=C(N/N=C/c1sc(=O)n(Cc2ccc(Br)cc2)c1Cl)c1ccco1	x	n	x	23.9	n
c1csc(-c2nn3cnnc3c3ccccc23)c1	n	11.9	n	n	n
CCCNC(=O)CC(NS(=O)(=O)c1ccc(OC)cc1)c1ccco1 (stereo not given)	n	n	n	n	n
COc1cccc2c1NC(C(=O)O)C1CC=CC21 (stereo not given)	x	9.5	n	n	n
CCOc1ccccc1N(CC(=O)N1CCCCCC1)S(C)(=O)=O	n	n	n	n	n
CCC(C)c1c(O)nc(SCC(=O)c2ccccc2)[nH]c1=O (stereo not given)	n	n	n	4.7	n
N#Cc1c(NC(=O)c2ccc(Br)o2)n(-c2ccccc2)c2nc3ccccc3nc12	81	n	n	n	162
Cc1cccc(N(C(=O)CCC(=O)Nc2cc(C)on2)C(C(=O)NC2CCCC2)c2ccccc2)c1 (stereo not given)	x	n	x	n	n
CCC1CCCCN1CCCNC(=O)CN1C(=O)COc2ccccc21 (stereo not given)	x	n	x	n	n
Cc1ccc(NC(=O)CS(=O)CC(=O)NC23CC4CC(CC(C4)C2)C3)cc1 (stereo not given)	x	n	x	n	n
CCN1CCN(C(=O)c2cc3c(=O)n4ccccc4nc3s2)CC1	x	11.7	x	n	n
CCCN1CCc2c(sc(NC(=O)C3CCN(S(=O)(=O)c4cccs4)CC3)c2C(N)=O)C1	x	x	x	x	151.2
CSc1ccccc1C(=O)C1CCCN(C(=O)CCN2CCCO2)C1 (stereo not given)	n	n	n	n	n
O=C(NCc1ccccc1)c1ccc2nc(-c3ccco3)c(-c3ccco3)nc2c1	n	n	n	n	25.0
COc1ccc(CN2CCNC(=O)C2CC(=O)NCCN2CCCCC2=O)c(F)c1 (stereo not given)	x	n	x	n	n
CN(C)S(=O)(=O)N1C(=O)c2ccccc2C1=O	n	n	n	n	n
COc1ccccc1Cn1c(=S)[nH]c2ccc(F)cc2c1=O	x	n	x	n	n
O=C(CSc1nnc(NC(=O)c2ccccc2F)s1)Nc1ccccc1F	n	n	n	n	n
O=C(c1cc2c(=O)n3ccccc3nc2s1)N1CCc2ccccc2C1	80.8	n	n	n	n
CCCCc1cc(=O)oc2cc(O)ccc12	86.1	n	n	n	n
CCCCOC(=O)c1ccc(-c2ccc(/C=N/NC(=S)NCC)o2)cc1	n	n	n	n	43
Cc1ccc(N=Cc2c(C)[nH]n(-c3nc4ccccc4[nH]3)c2=O)cc1	n	n	n	5.0	n
CC(C)CC(=O)NC(=S)Nc1cccc(NC(=O)c2ccccc2Cl)c1	n	n	n	n	n
N#CC1=C(N)N2C(=C(C#N)C1c1cccc(Br)c1)Nc1ccccc12 (stereo not given)	64	n	n	n	28
COc1ccc(CC(=O)Nc2ccc(-c3cn4ccccc4n3)cc2)cc1	n	n	n	n	n
SMILES	Runt-SMMHC FRET	VIM-2 inh	Runt-CBFb FRET	IMP-1 inhibitor	RanGTP-Impb inh
COc1ccc(CNc2nc3ccccc3n2C)c(OC)c1	n	n	n	n	n
N#CC1=C(N)N2C(=C(C#N)C1c1ccc(Br)cc1)Nc1ccccc12 (stereo not given)	60	n	n	n	23
CN1CCN(S(=O)(=O)c2ccc3c(c2)oc(=O)n3C)CC1	x	n	x	n	n
N#Cc1c(-c2ccccc2Cl)c2c([nH]c1=O)-c1ccccc1OC2	81.6	n	94.8	n	131.0
O=C(NCCCO)c1ccc2nc(-c3ccco3)c(-c3ccco3)nc2c1	n	n	n	n	x
CCC(C)[C@H](NC(=O)[C@@H]1Cc2ccccc2CN1)C(=O)Nc1ccc2c(c1)OCO2 (stereo not given in full)	x	n	x	n	n
C=CCN1C(=O)/C(=C2/Sc3ccccc3N2C)SC1=Nc1ccccc1C	n	n	n	n	n
O=C1CSC(c2ccccc2F)N1 (stereo not given)	n	n	n	n	n
COc1ccc(Cn2c(N)c(C#N)c3nc4ccccc4nc32)cc1	94	n	80	n	33
COc1ccc(C(=O)/C(=C\c2ccco2)N2C=CC=CC2=C(C#N)C#N)cc1	n	n	n	n	u
CCN1CC=C2C(C#N)=C(N)C(C#N)(C#N)[C@H](c3cccc(OC)c3OC)[C@H]2C1	62	n	n	n	x
CCOC(=O)c1c(C)[nH]c(C(=O)CN2CC(C)OC(C)C2)c1C (stereo not given)	n	n	n	n	29.1

Assay outcomes (PubChem BioAssay)
